# Laboratory results reported in ChEMBL document CHEMBL1128739, “Structure-activity relationships in the 8-amino-6,7,8,9-tetrahydro-3H-benz[e]indole ring system. 2. Effects of 8-amino nitrogen substitution on serotonin receptor binding and pharmacology” (J Med Chem, 1995).
# Key:
# [1] = molecular target: 5-hydroxytryptamine receptor 1B (Homo sapiens, UniProt P28222); test: In vitro binding affinity against cloned mammalian 5-hydroxytryptamine 1D receptor beta expressed in CHO cells, by using [3H]5-HT as radioligand; type: cell-based
# Outline: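 Membranes from CHO cells stably expressing the cloned receptor, made by mechanical disruption in ice-cold Tris/EDTA/EGTA pH 7.4 and differential centrifugation. [3H]serotonin at 1.7 nM in 50 mM Tris, 5 mM MgCl2, 0.1% ascorbic acid, pH 7.4. 11 drug concentrations in duplicate, 1 h at room temperature protected from light, then filtration. Excess serotonin defines nonspecific binding. One-site IC50 fit, Ki by Cheng-Prusoff.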
# [2] = molecular target: D(3) dopamine receptor (Rattus norvegicus) (UniProt P19020); test: The compound was tested in vitro for binding affinity against cloned mammalian Dopamine receptor D3 expressed in CHO cells by, using [3H]-spiperone as radioligand; type: cell-based; conditions: concentration not given here
# Outline: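 Cloned D3 receptor came from CHO cell membranes (20-60 μg protein). These were incubated 1 h at room temperature with [3H]spiperone (123 Ci/mmol, 0.5 nM) in 20 mM HEPES, 10 mM MgCl2, 150 mM NaCl, 1 mM EDTA, pH 7.4. Excess haloperidol defined nonspecific binding. There were 11 concentrations in duplicate. After filtration and scintillation counting, IC50 came from a one-site competition fit and Ki from Cheng-Prusoff.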
# Chain of D(3) dopamine receptor (Rattus norvegicus) (P19020 whole entry): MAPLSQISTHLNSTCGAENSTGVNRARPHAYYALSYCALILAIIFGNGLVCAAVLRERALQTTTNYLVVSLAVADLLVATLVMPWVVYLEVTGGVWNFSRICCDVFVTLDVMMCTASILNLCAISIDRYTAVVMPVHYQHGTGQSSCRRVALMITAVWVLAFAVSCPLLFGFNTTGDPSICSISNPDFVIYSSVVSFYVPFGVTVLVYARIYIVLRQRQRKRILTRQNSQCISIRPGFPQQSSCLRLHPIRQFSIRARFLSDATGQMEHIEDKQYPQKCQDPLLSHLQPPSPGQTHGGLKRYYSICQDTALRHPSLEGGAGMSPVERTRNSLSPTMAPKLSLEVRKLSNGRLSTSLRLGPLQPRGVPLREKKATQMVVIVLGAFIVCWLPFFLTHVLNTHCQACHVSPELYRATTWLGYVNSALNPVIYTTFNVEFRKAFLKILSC
# Chain of 5-hydroxytryptamine receptor 1B (P28222 whole entry): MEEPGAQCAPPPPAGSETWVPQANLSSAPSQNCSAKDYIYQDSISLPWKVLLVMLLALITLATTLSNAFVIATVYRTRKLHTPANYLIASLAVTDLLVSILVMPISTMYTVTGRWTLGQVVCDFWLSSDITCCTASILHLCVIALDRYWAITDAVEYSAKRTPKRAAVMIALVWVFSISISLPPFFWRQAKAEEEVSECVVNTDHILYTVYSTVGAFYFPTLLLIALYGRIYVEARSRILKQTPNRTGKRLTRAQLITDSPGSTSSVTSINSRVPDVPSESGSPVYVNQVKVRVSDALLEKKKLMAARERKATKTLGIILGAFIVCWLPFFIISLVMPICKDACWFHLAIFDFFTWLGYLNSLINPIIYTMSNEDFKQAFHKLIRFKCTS
compound,measurement,setting,value
CN(C)[C@H]1CCc2ccc3[nH]ccc3c2C1,Ki,[1],1.69 µM
same,inhibition,[2],< 45%
